Columns and labels:
Protease = Protease (Human immunodeficiency virus 1, UniProt Q9YQ12); assay: Inhibition of Wild type HIV1 Protease by FRET based assay
[1] = Inhibition of HIV1 Protease M2 variant by FRET based assay; parameters: species or system Human immunodeficiency virus 1
[2] = Inhibition of HIV1 Protease M1 variant by FRET based assay; parameters: species or system Human immunodeficiency virus 1
[3] = system: Human immunodeficiency virus 1; assay: Antiviral activity against HIV1 infected MT4 cells by MTT method; type: functional, organism-based; settings: Human immunodeficiency virus 1, MT4
In short: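 HIV-1 4–3 (100 CCID50) infected MT-4 cells, washed in PBS, seeded at 4 × 10⁴ cells/well in RPMI with 10% FBS. Compound dilutions added in triplicate at 0.5% DMSO final, 5 days at 37 °C, 5% CO₂, mock-infected controls in parallel. MTT added for 4 h, formazan solubilized, absorbance read at 540/690 nm.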

[4] = Inhibition of HIV1 Protease M3 variant by FRET based assay; parameters: species or system Human immunodeficiency virus 1

Chain of Protease (Q9YQ12 whole entry): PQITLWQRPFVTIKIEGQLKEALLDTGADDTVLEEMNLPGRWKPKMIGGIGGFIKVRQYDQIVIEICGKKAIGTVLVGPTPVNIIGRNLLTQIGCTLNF

Row | SMILES | Ki (Protease) | Ki [1] | Ki [2] | EC50 [3] | Ki [4]
1 | COC(=O)N[C@H](C(=O)N[C@@H](Cc1ccccc1)[C@@H](O)CN(CC(C)C)NC(=O)[C@@H]1CN(c2ccccc2)C(=O)O1)C(C)(C)C | 10.6 nM |  |  |  | 
2 | O=C(N[C@@H](Cc1ccccc1)[C@@H](O)C[C@H](Cc1ccccc1)NC(=O)[C@@H]1CN(c2cccc(C(F)(F)F)c2)C(=O)O1)OCc1cccnc1 | 41.1 nM |  |  |  | 
3 | CC(C)[C@@H](C(=O)N[C@@H](Cc1ccccc1)C[C@H](O)[C@H](Cc1ccccc1)NC(=O)[C@@H]1CN(c2ccccc2)C(=O)O1)N1CCCNC1=O |  | 13.9 nM | 175 nM | 1210 nM | 185 nM
4 | CC(=O)c1ccc(N2C[C@@H](C(=O)N[C@@H](Cc3ccccc3)[C@@H](O)C[C@H](Cc3ccccc3)NC(=O)COc3c(C)cccc3C)OC2=O)cc1 | 39.9 nM |  |  |  | 
5 | CC(C)CN(C[C@@H](O)[C@H](Cc1ccccc1)NC(=O)O[C@H]1CCOC1)S(=O)(=O)c1ccc(N)cc1 |  | 0.21 nM | 0.15 nM | 40 nM | 1.4 nM
6 | CC(=O)N[C@H](C(=O)N[C@@H](Cc1ccccc1)C[C@H](O)[C@H](Cc1ccccc1)NC(=O)[C@@H]1CN(c2ccccc2)C(=O)O1)C(C)C |  | 3.1 nM | 51.2 nM | 790 nM | 112 nM
7 | O=C(Cc1ccc2c(c1)OCO2)N[C@@H](Cc1ccccc1)[C@@H](O)C[C@H](Cc1ccccc1)NC(=O)[C@@H]1CN(c2ccccc2)C(=O)O1 | 657 nM |  |  |  | 
8 | COC(=O)N[C@H](C(=O)N[C@@H](Cc1ccccc1)C[C@H](O)[C@H](Cc1ccccc1)NC(=O)[C@@H]1CN(c2ccccc2)C(=O)O1)C(C)(C)C | 3.51 nM | 14 nM | 131 nM | 1030 nM | 392 nM
9 | COC(=O)N[C@H](C(=O)NN(CC(C)C)C[C@H](O)[C@H](Cc1ccccc1)NC(=O)[C@@H]1CN(c2ccccc2)C(=O)O1)C(C)(C)C | 7 nM | 39.2 nM | 231 nM |  | 549 nM
10 | CC(=O)c1cccc(N2C[C@@H](C(=O)N[C@@H](Cc3ccccc3)[C@@H](O)CN(Cc3ccc(-c4ccccn4)cc3)NC(=O)[C@@H]3CN(c4cccc(C(C)=O)c4)C(=O)O3)OC2=O)c1 | 1090 nM |  |  |  | 
11 | Cc1cccc(C)c1OCC(=O)N[C@@H](Cc1ccccc1)[C@@H](O)C[C@H](Cc1ccccc1)NC(=O)[C@H]1CN(c2ccccc2)C(=O)O1 | 4730 nM |  |  |  | 
12 | CC(C)(C)NC(=O)[C@@H]1C[C@@H]2CCCC[C@@H]2CN1C[C@@H](O)[C@H](Cc1ccccc1)NC(=O)[C@H](CC(N)=O)NC(=O)c1ccc2ccccc2n1 |  | 1.03 nM | 89.5 nM | 10 nM | 78.4 nM
13 | Cc1cccc(C)c1OCC(=O)N[C@@H](Cc1ccccc1)[C@@H](O)C[C@H](Cc1ccccc1)NC(=O)[C@@H]1CN(c2cccc(C(F)(F)F)c2)C(=O)O1 | 21.6 nM |  |  |  | 
14 | CC(=O)c1cccc(N2C[C@@H](C(=O)N[C@@H](Cc3ccccc3)[C@@H](O)C[C@H](Cc3ccccc3)NC(=O)COc3c(C)cccc3C)OC2=O)c1 | 35.1 nM |  |  |  | 
15 | CC(=O)N[C@H](C(=O)N[C@@H](Cc1ccccc1)C[C@H](O)[C@H](Cc1ccccc1)NC(=O)[C@@H]1CN(c2ccc(F)c(F)c2)C(=O)O1)C(C)C | 2.13 nM | 3.9 nM | 168 nM | 360 nM | 282 nM
16 | Cc1cccc(C)c1OCC(=O)N[C@@H](Cc1ccccc1)[C@@H](O)C[C@H](Cc1ccccc1)NC(=O)[C@@H]1CN(c2ccccc2)C(=O)O1 | 7.28 nM | 18.3 nM | 364 nM |  | 447 nM
17 | COC(=O)N[C@H](C(=O)N[C@@H](Cc1ccccc1)[C@@H](O)CN(Cc1ccc(-c2ccccn2)cc1)NC(=O)[C@@H](NC(=O)OC)C(C)(C)C)C(C)(C)C [ATAZANAVIR] |  | 0.009 nM | 0.33 nM |  | 0.49 nM
18 | CC(=O)N[C@H](C(=O)N[C@@H](Cc1ccccc1)C[C@H](O)[C@H](Cc1ccccc1)NC(=O)[C@@H]1CN(c2cccc(C(C)=O)c2)C(=O)O1)C(C)C |  | 1.67 nM | 82.3 nM | 620 nM | 122 nM
19 | Cc1cccc(C)c1OCC(=O)N[C@@H](Cc1ccccc1)[C@@H](O)C[C@H](Cc1ccccc1)NC(=O)[C@H](C(C)C)N1CCCNC1=O [LOPINAVIR] |  | 0.04 nM | 6.1 nM | 10 nM | 0.9 nM
20 | CC(=O)N[C@H](C(=O)N[C@@H](Cc1ccccc1)C[C@H](O)[C@H](Cc1ccccc1)NC(=O)[C@@H]1CN(c2cccc(C(F)(F)F)c2)C(=O)O1)C(C)C | 2.62 nM |  |  |  | 
21 | O=C(N[C@@H](Cc1ccccc1)[C@@H](O)CN(Cc1ccc(-c2ccccn2)cc1)NC(=O)[C@@H]1CN(c2ccccc2)C(=O)O1)[C@@H]1CN(c2ccccc2)C(=O)O1 | 300 nM |  |  |  | 
22 | Cc1cccc(C)c1OCC(=O)N[C@@H](Cc1ccccc1)C[C@H](O)[C@H](Cc1ccccc1)NC(=O)[C@@H]1CN(c2ccccc2)C(=O)O1 | 8.05 nM |  |  |  | 

From ChEMBL document CHEMBL1148771, “Design and synthesis of HIV-1 protease inhibitors incorporating oxazolidinones as P2/P2' ligands in pseudosymmetric dipeptide isosteres” (J Med Chem, 2007)
